# Published values of several laboratories.
# Lines come from different studies, so protocols differ.
# Target: Histamine H2 receptor (HRH2, Homo sapiens, UniProt P25021)
# Concentration: 10 µM
Structure (SMILES),assay,endpoint,value
Nc1ncc(-c2nc(N3CCOCC3)nc(N3CCOCC3)n2)c(C(F)F)n1,"cell-free assay, radioligand",remaining signal,106%
CC(C)N1CCC[C@H]1CNC(=O)c1cn(C2CCCC2)c(=O)c2c1c1ccccc1n2C,"ligand displacement, radioligand",inhibition,25%
N#CC1(c2ccccn2)CCN(Cc2cc(C(=O)O)c(=O)n3ccccc23)CC1,cell-free assay,inhibition,11.7%
CCCCCCCCCCCC(=O)OC[C@@H](COP(=O)(O)OCCNC(=O)c1ccc(Cn2c(=O)[nH]c3c(N)nc(OCCOC)nc32)cc1)OC(=O)CCCCCCCCCCC,"ligand displacement, radioligand",inhibition,40%
c1ccc(C(NCCNC(c2ccccc2)c2ccccc2)c2ccccc2)cc1,cell-free assay,inhibition,99%
Clc1ccc2c(C3CCN(CCc4c[nH]c5ccccc45)CC3)c[nH]c2c1,"ligand displacement, radioligand",inhibition,53%
CC(C)Cn1cnc2c(N)nc3ccccc3c21,"ligand displacement, radioligand",inhibition,63%
COCc1c(-c2cc3cc(C)cc(OC)c3s2)c2c(N)ncnn2c1CN1CCNC(=O)C1,"ligand displacement, radioligand",inhibition,-8%
COc1ccc(S(=O)(=O)N2CCCCC2)cc1C,"ligand displacement, radioligand",inhibition,< 30%
CCN(CC)CCCC[C@H](NC(=O)[C@H](CC(C)C)NC(=O)[C@H](C)NC(=O)[C@H](Cc1ccccc1)NC(=O)c1ccc(C(C)(C)C)cc1)C(=O)N[C@@H](CO)C(=O)OC,"ligand displacement, radioligand",inhibition,1%
C[C@H](C(=O)N[C@H]1COc2ccccc2[C@@H]1S(C)(=O)=O)c1ccc(F)cc1,cell-free assay,inhibition,-11%
Cn1cncc1[C@@](O)(COc1ccc(C#N)cc1-c1ccc(OC(F)(F)F)cc1)c1ccc(C#N)cc1,ligand displacement,inhibition,5.38%
